Data: ChEMBL document CHEMBL1136759, “Synthesis and antiviral activity of novel erythrofuranosyl imidazo[1,2-a]pyridine C-nucleosides constructed via palladium coupling of iodoimidazo[1,2-a]pyridines and dihydrofuran” (J Med Chem, 2003)

Experiments:
Human betaherpesvirus 5 [1] = test: Antiviral activity against HCMV using plaque reduction assay; >100 indicates IC50 greater than the noted(highest) concentration tested.; type: functional, organism-based
How it was run: (§1)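 HFF cells in 24-well dishes infected with about 100 pfu HCMV (Towne strain) per cm2 cell sheet. After adsorption, drug in growth medium added to duplicate wells at four to eight concentrations. Incubated 7 days at 37 °C, then fixed and stained with crystal violet, and plaques counted microscopically. IC50 from linear regression of % plaque reduction versus log concentration. Means of 2–5 experiments.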

Human alphaherpesvirus 1 [2] = test: Antiviral activity against HSV-1 using ELISA assay; >100 indicates IC50 greater than the noted (highest) concentration tested.; type: functional, organism-based
How it was run: (§2)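 BSC-1 cells seeded at 10000 per well in MEM(E) with 10% calf serum and incubated overnight. Drug added in quadruplicate with HSV-1 (KOS) at 100 pfu/well, then 3 days at 37 °C. Detection used HRP-conjugated rabbit anti-HSV-1 antibody with TMB substrate, read at 450 and 570 nm. IC50 from regression of % absorbance reduction versus log concentration.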

[3] = Visual cytotoxicity was scored on HFF cells at time of HCMV plaque enumeration; >100 indicates IC50 greater than the noted (highest) concentration tested.; type: functional, cell-based; conditions: Homo sapiens
How it was run: (§3)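 Stationary HFF cells, not affected by virus, inspected microscopically for cytotoxicity at the time of plaque counting in the 7-day, 37 °C HCMV plaque assay. Drug was in growth medium. IC50 estimated from regression of % inhibition against log concentration.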

KB [4] = test: Inhibition of KB cell growth was determined; >100 indicates IC50 greater than the noted(highest) concentration tested.; type: functional, cell-based; conditions: Homo sapiens
How it was run: (§4)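 KB cells seeded at 3000-5000 per well and incubated overnight. Compound added in quadruplicate at six to eight concentrations, then 48 h at 37 °C in CO2, covering about two population doublings. Cells fixed in 95% ethanol, stained with 0.1% crystal violet, dye eluted with acidified ethanol, read at 570 nm. IC50 by linear regression against log concentration.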

Human betaherpesvirus 5 [5] = test: Antiviral activity against HCMV using plaque reduction assay; >100 indicates IC50 greater than the noted (highest) concentration tested.; type: functional, organism-based; how it was run: as §1
[6] = Visual cytotoxicity was scored on HFF cells at time of HCMV plaque enumeration; >100 indicates IC50 greater than the noted(highest) concentration tested.; type: functional, cell-based; conditions: Homo sapiens; how it was run: as §3
Human betaherpesvirus 5 [7] = test: Antiviral activity against HCMV using plaque reduction assay; type: functional, organism-based; how it was run: as §1
Human alphaherpesvirus 1 [8] = test: Antiviral activity against HSV-1 using ELISA assay; type: functional, organism-based; how it was run: as §2
[9] = Visual cytotoxicity was scored on HFF cells at time of HCMV plaque enumeration; type: functional, cell-based; conditions: Homo sapiens; how it was run: as §3
KB [10] = test: Inhibition of KB cell growth was determined; type: functional, cell-based; conditions: Homo sapiens; how it was run: as §4

SMILES	IC50 (Human betaherpesvirus 5 [1]) [µM]	IC50 (Human alphaherpesvirus 1 [2]) [µM]	IC50 [3] [µM]	IC50 (KB [4]) [µM]	IC50 (Human betaherpesvirus 5 [7]) [µM]	further results
O[C@@H]1[C@H](O)CO[C@@H]1c1c(Cl)nc2ccc(Cl)cn12	> 100	> 100	> 100	> 100		
O[C@@H]1[C@H](O)CO[C@@H]1c1c(Cl)nc2cc(Cl)c(Cl)cn12	> 100	> 100				
O[C@@H]1C(c2c(Cl)nc3cc(Cl)c(Cl)cn23)OC[C@@H]1O (some centres not stated)		> 100	> 100	> 100		IC50 (Human betaherpesvirus 5 [5]): > 100 µM
O[C@@H]1COC(c2c(Cl)nc3ccc(Cl)cn23)[C@@H]1O (single isomer, unassigned)	> 100	> 100		> 100		IC50 [6]: > 100 µM
O[C@@H]1[C@H](O)CO[C@@H]1c1c(Cl)nc2cc(Cl)c(Cl)cn12 (stereo in doubt; 15a)			> 100	> 100	8	IC50 (Human alphaherpesvirus 1 [8]): 24 µM
O[C@@H]1[C@H](O)CO[C@@H]1c1c(Cl)nc2cc(Cl)c(Cl)cn12 (stereo in doubt; 20)					2.9	IC50 (Human alphaherpesvirus 1 [8]; Human alphaherpesvirus 1): 14 µM; IC50 [9]: 100 µM; IC50 (KB [10]): 68 µM
